According to ChEMBL document CHEMBL1143373, “Novel 6-methanesulfonamide-3,4-methylenedioxyphenyl-N-acylhydrazones: orally effective anti-inflammatory drug candidates” (Bioorg Med Chem, 2009):
Active and inactive are the calls of the source.

Assays:
[1] = system: Rattus norvegicus; assay: Antiinflammatory activity in Wistar rat assessed as inhibition of carrageenan-induced paw edema volume at 300 umol/kg, po administered 1 hrs prior to carrageenan challenge measured after 3 hrs; type: functional; design: scale not given: the % may be the effect or the level left
Procedure, shortened: (§1)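 Fasted Wistar rats of both sexes (150–200 g), given compound orally as a suspension in 5% arabic gum in saline. One hour later, 1% carrageenan (1 mg/paw) injected subplantar into one hind paw, saline into the other. Volumes measured by glass plethysmometer at 3 h. Edema taken as the carrageenan-minus-saline paw difference, expressed as % inhibition vs vehicle. n = 8–10.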

[2] = system: Mus musculus; assay: Antinociceptive activity against formalin-induced pain in mouse assessed as inhibition of paw licking response during inflammatory phase at 300 umol/kg, po measured 15 to 30 mins after formalin injection; type: functional; design: scale not given: the % may be the effect or the level left
Procedure, shortened: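 Mice received 20 µL of 2.5% formalin subplantar in the hind paw. The inflammatory (second) phase was recorded 15–30 min after injection.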

[3] = system: Rattus norvegicus; assay: Antiinflammatory activity in po dosed Wistar rat assessed as inhibition of carrageenan-induced paw edema volume administered 1 hrs prior to carrageenan challenge measured after 3 hrs; type: functional; procedure, shortened: as §1
[4] = system: Rattus norvegicus; assay: Antiinflammatory activity against arachidonic acid-induced ear edema in Wistar rat; type: functional, organism-based
[5] = system: Rattus norvegicus; assay: Antihyperalgesic activity in Wistar rat assessed as inhibition of carrageenan-induced thermal hyperalgesia at 300 umol/kg, po by hotplate test; type: functional, organism-based
Procedure, shortened: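 Fasted Wistar rats of both sexes (150–200 g), dosed orally with 300 µmol/kg as a suspension in 5% arabic gum in saline (vehicle controls). Carrageenan 1% (1 mg/paw) injected subplantar 1 h later. Hot plate held at 51 °C, cut-off 20 s. Left hind paw withdrawal latency read at 0, 30, 60, 120, 180 and 240 min post-challenge. Hyperalgesia taken as the latency drop from time 0. n = 8 per group.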

[6] = system: Mus musculus; assay: Antinociceptive activity in mouse assessed as inhibition of acetic acid-induced constrictions at 300 umol/kg, po; type: functional; design: scale not given: the % may be the effect or the level left
[7] = molecular target: Prostaglandin G/H synthase 1 (Homo sapiens, UniProt P23219); assay: Inhibition of COX1 in human whole blood assessed as TXB2 production by enzyme immunoassay; type: tissue-based
[8] = molecular target: T1, Prostaglandin G/H synthase 2 (Homo sapiens, UniProt P35354); assay: Inhibition of COX2 in LPS-stimulated human whole blood assessed as TXB2 production by enzyme immunoassay; type: tissue-based
T1 sequence (P35354 whole entry): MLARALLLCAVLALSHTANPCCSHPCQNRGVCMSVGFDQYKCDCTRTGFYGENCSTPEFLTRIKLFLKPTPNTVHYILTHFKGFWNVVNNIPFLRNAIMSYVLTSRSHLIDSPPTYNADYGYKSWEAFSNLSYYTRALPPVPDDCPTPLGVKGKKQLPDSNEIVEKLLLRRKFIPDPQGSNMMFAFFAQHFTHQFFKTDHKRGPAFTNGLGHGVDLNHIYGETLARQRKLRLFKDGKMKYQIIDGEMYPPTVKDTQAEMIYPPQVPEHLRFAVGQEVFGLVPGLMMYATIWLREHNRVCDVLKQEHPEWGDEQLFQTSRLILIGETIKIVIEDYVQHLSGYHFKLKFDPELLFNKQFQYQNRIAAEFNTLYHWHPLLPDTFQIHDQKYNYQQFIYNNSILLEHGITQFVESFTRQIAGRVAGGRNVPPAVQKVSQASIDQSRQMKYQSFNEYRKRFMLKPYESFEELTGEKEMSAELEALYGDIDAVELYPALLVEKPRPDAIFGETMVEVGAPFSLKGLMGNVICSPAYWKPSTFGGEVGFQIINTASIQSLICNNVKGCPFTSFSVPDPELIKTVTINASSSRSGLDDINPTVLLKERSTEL

Sequence of Prostaglandin G/H synthase 1 (P23219 whole entry): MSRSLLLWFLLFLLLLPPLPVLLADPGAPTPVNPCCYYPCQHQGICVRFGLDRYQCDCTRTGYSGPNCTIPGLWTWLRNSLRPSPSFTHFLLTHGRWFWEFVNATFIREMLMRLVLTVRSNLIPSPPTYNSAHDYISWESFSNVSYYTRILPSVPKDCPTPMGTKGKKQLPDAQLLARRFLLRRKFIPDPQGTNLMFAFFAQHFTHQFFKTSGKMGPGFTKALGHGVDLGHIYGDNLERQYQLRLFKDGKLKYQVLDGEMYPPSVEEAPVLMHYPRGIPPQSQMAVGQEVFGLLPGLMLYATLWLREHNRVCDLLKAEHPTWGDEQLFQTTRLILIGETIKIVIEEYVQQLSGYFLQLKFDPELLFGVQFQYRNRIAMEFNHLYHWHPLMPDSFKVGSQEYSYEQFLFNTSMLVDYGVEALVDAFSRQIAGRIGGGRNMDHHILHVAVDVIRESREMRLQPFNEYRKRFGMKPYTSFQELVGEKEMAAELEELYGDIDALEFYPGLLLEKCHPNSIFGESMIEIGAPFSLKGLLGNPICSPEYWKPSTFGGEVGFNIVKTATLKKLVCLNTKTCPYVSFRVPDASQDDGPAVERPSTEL

Structure (SMILES)	Activity [1] [%]	Activity [2] [%]	other results
CS(=O)(=O)Nc1cc2c(cc1C(=O)N/N=C/c1ccco1)OCO2	37.9	–	–
CS(=O)(=O)Nc1ccc([N+](=O)[O-])cc1Oc1ccccc1 [NIMESULIDE]	57.5	58.5	–
CS(=O)(=O)Nc1cc2c(cc1C(=O)N/N=C/c1ccccc1)OCO2	59.6	48.7	ED50 [3]: 97.8 µmol/kg; Activity [4]: Active; Activity [5]: Active; Activity [6]: 70%; IC50 [7]: 4.1 µM; IC50 [8]: 10.2 µM
O=C(N/N=C/c1cccs1)c1ccc2c(c1)OCO2	29.7	–	–
CS(=O)(=O)Nc1cc2c(cc1C(=O)N/N=C/c1cccs1)OCO2	36	–	–
